Calls of active or inactive are those of the source. No cut-off for these calls is given here.
What was measured:
[1] = molecular target: RAC-alpha serine/threonine-protein kinase (Homo sapiens) (UniProt P31749); test: Inhibition of EGF-induced AKT phosphorylation at S473 in human MDA-MB-468 cells at 5 uM incubated for 2 hrs followed by stimulation with EGF for 1 hr by Western blot assay; format: cell-based
Mus musculus = species: Mus musculus; test: Inhibition of IL2-induced STAT5 phosphorylation at Y694 in CD4+ T lymphocytes isolated from C57BL/6J mouse at 0.5 to 5 uM preincubated for 2 hrs followed by activation with plate-bound anti-CD3/anti-CD28 and IL2 for 15 mins by Western blot analysis; format: cell-based
How it was run: (§1)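 CD4+ T cells from C57BL/6J mice, sorted by AutoMACS; activated 15 min with plate-bound anti-CD3 and/or anti-CD28 with IL-2, IL-6 or IL-4; lysed with protease inhibitors plus 10 mM NaF and 1 mM Na3VO4; Bradford-normalised immunoblots for pSTAT1 (Tyr701), pSTAT5 (Tyr694), pSTAT6 (Tyr641) and total STATs.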

[2] = molecular target: T1, Signal transducer and transcription activator 6 (Mus musculus) (UniProt P52633); test: Inhibition of IL4-induced STAT6 phosphorylation at Y641 in CD4+ T lymphocytes isolated from C57BL/6J mouse preincubated for 2 hrs followed by activation with plate-bound anti-CD3/anti-CD28 and IL4 for 15 mins by Western blot analysis; format: cell-based; how it was run: as §1
T1 sequence (whole entry): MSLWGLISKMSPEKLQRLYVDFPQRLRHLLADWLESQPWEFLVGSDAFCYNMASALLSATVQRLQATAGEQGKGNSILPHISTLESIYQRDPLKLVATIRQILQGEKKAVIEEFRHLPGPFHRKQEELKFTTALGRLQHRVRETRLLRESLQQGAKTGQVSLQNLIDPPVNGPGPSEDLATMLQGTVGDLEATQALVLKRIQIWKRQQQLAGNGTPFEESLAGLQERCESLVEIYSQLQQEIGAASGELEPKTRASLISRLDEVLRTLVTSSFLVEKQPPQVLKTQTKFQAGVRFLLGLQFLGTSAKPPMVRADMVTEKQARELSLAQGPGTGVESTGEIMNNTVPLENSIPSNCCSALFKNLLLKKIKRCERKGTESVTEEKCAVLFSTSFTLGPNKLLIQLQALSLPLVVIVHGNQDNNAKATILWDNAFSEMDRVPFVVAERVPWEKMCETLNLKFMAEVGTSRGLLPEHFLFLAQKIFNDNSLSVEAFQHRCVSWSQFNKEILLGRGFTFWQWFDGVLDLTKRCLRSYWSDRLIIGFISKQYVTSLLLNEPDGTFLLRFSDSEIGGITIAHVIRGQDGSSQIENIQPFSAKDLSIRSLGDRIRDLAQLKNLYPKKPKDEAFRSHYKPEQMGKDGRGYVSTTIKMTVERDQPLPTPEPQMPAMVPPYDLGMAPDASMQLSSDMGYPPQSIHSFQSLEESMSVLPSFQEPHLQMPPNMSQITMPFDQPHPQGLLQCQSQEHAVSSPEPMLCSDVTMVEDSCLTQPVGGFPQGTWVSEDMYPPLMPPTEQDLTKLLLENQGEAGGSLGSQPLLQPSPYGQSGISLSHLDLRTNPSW

[3] = Cytotoxicity against human BEAS2B cells assessed as cell viability after 72 hrs by MTS assay; format: cell-based; conditions: beas-2b
How it was run: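 Beas-2B seeded at 2000 cells/well; 10 mM DMSO stocks serially diluted in DMSO and equal amounts added to cultures; 72 h at 37 °C; medium replaced by 1:5 MTS/PBS, 1 h further incubation; viable cells read as optical density at 490 nm.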

[4] = molecular target: T2, Signal transducer and activator of transcription 6 (Homo sapiens) (UniProt P42226); test: Inhibition of IL4-stimulated STAT6 phosphorylation at tyrosine 641 in human Beas-2B cells at 0.025 to 5 uM incubated for 2 hrs followed by stimulation with IL4 for 1 hr by Western blot assay; format: cell-based
T2 sequence (whole entry): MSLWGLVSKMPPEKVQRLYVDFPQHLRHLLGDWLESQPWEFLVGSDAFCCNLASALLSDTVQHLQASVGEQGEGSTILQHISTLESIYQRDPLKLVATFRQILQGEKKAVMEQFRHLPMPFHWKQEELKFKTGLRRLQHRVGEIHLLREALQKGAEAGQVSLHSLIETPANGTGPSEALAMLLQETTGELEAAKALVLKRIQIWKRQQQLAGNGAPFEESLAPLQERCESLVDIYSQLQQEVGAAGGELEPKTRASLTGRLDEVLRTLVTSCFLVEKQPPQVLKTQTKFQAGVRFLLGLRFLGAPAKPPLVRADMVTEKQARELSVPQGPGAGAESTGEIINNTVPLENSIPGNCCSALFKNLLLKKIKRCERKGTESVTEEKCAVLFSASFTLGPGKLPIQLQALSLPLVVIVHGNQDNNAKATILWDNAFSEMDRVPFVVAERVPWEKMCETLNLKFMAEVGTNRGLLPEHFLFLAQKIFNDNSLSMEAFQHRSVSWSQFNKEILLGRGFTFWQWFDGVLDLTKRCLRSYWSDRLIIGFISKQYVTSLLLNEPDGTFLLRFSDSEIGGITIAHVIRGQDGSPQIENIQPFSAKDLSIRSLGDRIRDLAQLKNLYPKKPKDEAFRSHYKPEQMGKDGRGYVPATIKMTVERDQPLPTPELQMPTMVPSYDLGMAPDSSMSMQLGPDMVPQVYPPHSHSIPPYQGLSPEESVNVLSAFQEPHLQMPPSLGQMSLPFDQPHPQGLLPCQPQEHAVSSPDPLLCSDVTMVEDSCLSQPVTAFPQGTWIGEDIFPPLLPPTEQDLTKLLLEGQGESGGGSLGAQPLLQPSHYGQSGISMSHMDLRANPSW
How it was run: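 Beas-2B seeded at 3.0 × 10^5 cells/well the day before; prodrugs from DMSO stocks added to final concentrations for 2 h, then IL-4 (2 ng/mL) for 1 h. PBS-washed cells lysed with PMSF, protein by modified Lowry; blots blocked in 3% BSA/TBST, probed for pSTAT6 (Tyr641), stripped and reprobed for total STAT6; ECL on X-ray film.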

[5] = molecular target: T2, Signal transducer and activator of transcription 6 (Homo sapiens); test: Inhibition of IL-13-stimulated STAT6 SH2 domain phosphorylation in human Beas-2B cells assessed as inhibition of CCL26 mRNA expression preincubated for 2 hrs followed by stimulation with IL-13 for 24 hrs by RT-PCR analysis
[6] = molecular target: Signal transducer and activator of transcription 3 (Mus musculus) (UniProt P42227); test: Inhibition of IL6-induced STAT3 phosphorylation at S727 in CD4+ T lymphocytes isolated from C57BL/6J mouse preincubated for 2 hrs followed by activation with plate-bound anti-CD3/anti-CD28 for 15 mins by Western blot analysis
Signal transducer and activator of transcription 3 (Mus musculus), sequence (P42227 whole entry, the tested form may be a part): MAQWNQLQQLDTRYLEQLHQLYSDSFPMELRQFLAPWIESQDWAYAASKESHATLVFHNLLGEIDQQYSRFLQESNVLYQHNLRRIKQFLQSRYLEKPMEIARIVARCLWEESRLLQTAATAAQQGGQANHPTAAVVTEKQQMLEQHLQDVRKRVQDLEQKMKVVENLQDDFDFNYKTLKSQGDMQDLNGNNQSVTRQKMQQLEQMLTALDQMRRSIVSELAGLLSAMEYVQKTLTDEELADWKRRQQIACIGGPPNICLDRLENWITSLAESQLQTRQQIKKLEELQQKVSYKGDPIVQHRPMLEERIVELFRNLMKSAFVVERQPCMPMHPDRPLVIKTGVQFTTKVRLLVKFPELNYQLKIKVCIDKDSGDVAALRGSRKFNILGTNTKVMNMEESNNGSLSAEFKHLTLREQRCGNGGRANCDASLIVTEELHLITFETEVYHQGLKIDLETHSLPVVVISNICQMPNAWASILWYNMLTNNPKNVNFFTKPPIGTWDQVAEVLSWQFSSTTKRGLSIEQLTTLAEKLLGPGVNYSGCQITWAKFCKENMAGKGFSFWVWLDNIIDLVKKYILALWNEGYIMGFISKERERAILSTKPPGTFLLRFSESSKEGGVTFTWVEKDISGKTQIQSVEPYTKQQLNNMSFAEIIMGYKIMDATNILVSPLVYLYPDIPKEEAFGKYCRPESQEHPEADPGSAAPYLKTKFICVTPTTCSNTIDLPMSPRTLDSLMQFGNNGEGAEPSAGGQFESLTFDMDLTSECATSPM

[7] = molecular target: T2, Signal transducer and activator of transcription 6 (Homo sapiens); test: Inhibition of IL-13-stimulated STAT6 SH2 domain phosphorylation in human Beas-2B cells assessed as inhibition of CCL26 mRNA expression at 100 nM preincubated for 2 hrs followed by stimulation with IL-13 for 24 hrs by RT-PCR analysis relative to control

RAC-alpha serine/threonine-protein kinase (Homo sapiens), sequence (P31749 whole entry): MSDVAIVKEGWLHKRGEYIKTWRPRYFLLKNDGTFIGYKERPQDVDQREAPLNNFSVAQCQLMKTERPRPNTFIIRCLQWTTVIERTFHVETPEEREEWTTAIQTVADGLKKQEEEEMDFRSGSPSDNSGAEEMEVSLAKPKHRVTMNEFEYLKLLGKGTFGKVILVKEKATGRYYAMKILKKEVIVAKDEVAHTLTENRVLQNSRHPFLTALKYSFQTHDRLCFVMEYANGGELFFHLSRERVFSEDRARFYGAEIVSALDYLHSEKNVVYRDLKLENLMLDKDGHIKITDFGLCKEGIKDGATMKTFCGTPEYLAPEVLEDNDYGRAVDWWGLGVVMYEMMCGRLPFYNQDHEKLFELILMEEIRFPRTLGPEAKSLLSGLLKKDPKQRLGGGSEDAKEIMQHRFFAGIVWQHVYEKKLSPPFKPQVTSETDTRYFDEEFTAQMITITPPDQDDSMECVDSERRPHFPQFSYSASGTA

C/C(=C\C(=O)N[C@H](C(=O)N1CCC[C@H]1C(=O)N(C)c1ccccc1)C(C)(C)C)c1ccc(C(F)(F)P(=O)(OCOC(=O)C(C)(C)C)OCOC(=O)C(C)(C)C)cc1
inhibition [1]: Active | inhibition (Mus musculus): Active | inhibition [2]: Active | Activity [3]: Non-toxic | inhibition [4]: Active | inhibition [5]: Dose-dependent effect | inhibition [6]: inactive | inhibition [7]: > 50%
